Assay results published in ChEMBL document CHEMBL1156845, “Spirocyclic ureas: orally bioavailable 11 beta-HSD1 inhibitors identified by computer-aided drug design” (Bioorg Med Chem Lett, 2010).

Experiments:
[1] = target: T1, 11-beta-hydroxysteroid dehydrogenase 1 (Homo sapiens, UniProt P28845); test: Inhibition of 11beta-HSD1 in human adipocytes assessed as conversion of [3H]cortisone to [3H]cortisol after 2 hrs by SPA; type: cell-based
[2] = target: T1, 11-beta-hydroxysteroid dehydrogenase 1; test: Inhibition of human recombinant 11beta-HSD1 expressed in CHO cells assessed as conversion of [3H]cortisone to [3H]cortisol by SPA; type: cell-based
[3] = target: T2, 11-beta-hydroxysteroid dehydrogenase type 2 (Homo sapiens, UniProt P80365); test: Inhibition of 11beta-HSD2
T2 sequence (P80365 whole entry): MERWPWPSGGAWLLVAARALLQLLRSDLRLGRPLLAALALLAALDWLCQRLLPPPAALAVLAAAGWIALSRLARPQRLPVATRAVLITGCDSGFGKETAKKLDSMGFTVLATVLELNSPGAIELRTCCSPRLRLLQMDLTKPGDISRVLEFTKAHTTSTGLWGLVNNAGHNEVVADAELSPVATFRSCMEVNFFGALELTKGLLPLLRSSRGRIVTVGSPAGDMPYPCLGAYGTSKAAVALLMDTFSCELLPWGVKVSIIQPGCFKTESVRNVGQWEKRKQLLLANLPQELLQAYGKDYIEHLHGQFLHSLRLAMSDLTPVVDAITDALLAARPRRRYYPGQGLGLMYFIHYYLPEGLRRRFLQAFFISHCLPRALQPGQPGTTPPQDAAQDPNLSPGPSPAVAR

[4] = Half life in rat at 9.68 mg/kg, po and 1.9 mg/kg, iv; type: ADME, organism-based; conditions: in vivo
Procedure, shortened: (§1)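 PK after oral and IV dosing, with compounds given as sodium salts. Rat and mouse received 9.68 mg/kg PO and 1.9 mg/kg IV; cynomolgus monkey received 2 mg/kg PO and 1 mg/kg IV. AUC(inf) and t1/2 are the oral parameters, clearance is from the IV arm, and %F is oral bioavailability.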

[5] = Clearance in rat at 1.9 mg/kg, iv; type: ADME, organism-based; design: dose 1.9 mg/kg, route intravenous; conditions: in vivo; procedure, shortened: as §1
[6] = AUC (infinity) in rat at 9.68 mg/kg, po and 1.9 mg/kg, iv; type: ADME, organism-based; conditions: plasma; procedure, shortened: as §1
[7] = Oral bioavailability in rat at 9.68 mg/kg; type: ADME, organism-based; conditions: in vivo; procedure, shortened: as §1
Cynomolgus monkey = test: Inhibition of 11beta-HSD1 in cynomolgus monkey assessed as reduction of plasma cortisol concentration at 10 mg/kg, po administered 2 hrs before cortisone 21-acetate challenge measured every 30 mins for 6 hrs; type: functional, Macaca fascicularis; design: scale not given: the % may be the effect or the level left
Procedure, shortened: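 Cynomolgus monkeys (n = 5, crossover, 7-day washout) were given dexamethasone at t = −8 h to suppress endogenous cortisol. Vehicle or compound (10 mg/kg PO) followed at t = 0, then cortisone 21-acetate challenge (25 mg PO) at t = 2 h. Blood was sampled every 30 min for 6 h to measure plasma cortisol.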

[8] = Drug level in mouse liver at 30 mg/kg, po after 4 hrs by LC-MS/MS analysis; type: ADME, organism-based; design: dose 30 mg/kg, route oral; conditions: read-out: Drug uptake
Procedure, shortened: (§2)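 Mice (n = 3) were dosed PO at 30 mg/kg as a suspension in 0.5% methocellulose in PBS. Plasma, liver and adipose were harvested at 4 h and snap frozen. Thawed tissue was homogenized in 0.05 M BES, pH 7, and extracted into acetonitrile. Levels were measured by LC–MS/MS against standard curves made separately in each tissue matrix.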

[9] = Drug level in mouse plasma at 30 mg/kg, po after 4 hrs by LC-MS/MS analysis; type: ADME, organism-based; design: dose 30 mg/kg, route oral; procedure, shortened: as §2
[10] = Drug level in mouse adipose at 30 mg/kg, po after 4 hrs by LC-MS/MS analysis; type: ADME, organism-based; design: dose 30 mg/kg, route oral; conditions: adipose tissue, read-out: Drug uptake; procedure, shortened: as §2
[11] = AUC (infinity) in mouse at 9.68 mg/kg, po and 1.9 mg/kg, iv; type: ADME, organism-based; conditions: plasma; procedure, shortened: as §1
[12] = Clearance in mouse at 1.9 mg/kg, iv; type: ADME, organism-based; design: dose 1.9 mg/kg, route intravenous; conditions: in vivo; procedure, shortened: as §1
[13] = Clearance in cynomolgus monkey at 1 mg/kg, iv; type: ADME, organism-based, Macaca fascicularis; design: dose 1 mg/kg, route intravenous; conditions: in vivo; procedure, shortened: as §1
[14] = Half life in mouse at 9.68 mg/kg, po and 1.9 mg/kg, iv; type: ADME, organism-based; conditions: in vivo; procedure, shortened: as §1
[15] = Oral bioavailability in mouse at 9.68 mg/kg; type: ADME, organism-based; conditions: in vivo; procedure, shortened: as §1
[16] = Oral bioavailability in cynomolgus monkey at 2 mg/kg; type: ADME, organism-based, Macaca fascicularis; conditions: in vivo; procedure, shortened: as §1
Cytochrome P450 2C9 = Cytochrome P450 2C9 (Homo sapiens, UniProt P11712); test: Inhibition of CYP2C9; type: ADME
Cytochrome P450 2C9, sequence (P11712 whole entry): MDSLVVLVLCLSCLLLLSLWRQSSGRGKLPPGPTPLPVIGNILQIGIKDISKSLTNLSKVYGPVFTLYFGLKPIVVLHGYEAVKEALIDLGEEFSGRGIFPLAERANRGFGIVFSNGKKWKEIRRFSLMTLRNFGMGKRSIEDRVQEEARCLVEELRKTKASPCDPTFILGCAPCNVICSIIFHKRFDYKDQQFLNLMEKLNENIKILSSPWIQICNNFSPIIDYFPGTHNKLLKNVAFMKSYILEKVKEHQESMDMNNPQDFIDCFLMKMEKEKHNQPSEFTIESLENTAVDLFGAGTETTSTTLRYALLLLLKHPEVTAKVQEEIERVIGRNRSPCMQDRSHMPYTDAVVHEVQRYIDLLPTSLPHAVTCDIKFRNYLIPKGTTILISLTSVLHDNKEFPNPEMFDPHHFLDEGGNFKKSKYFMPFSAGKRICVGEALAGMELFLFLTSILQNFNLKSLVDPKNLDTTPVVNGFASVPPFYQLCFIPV

[17] = Half life in human liver microsomes; type: ADME, Microsome
[18] = AUC (infinity) in cynomolgus monkey at 2 mg/kg, po and 1 mg/kg, iv; type: ADME, organism-based, Macaca fascicularis; conditions: plasma; procedure, shortened: as §1
[19] = Half life in cynomolgus monkey at 2 mg/kg, po and 1 mg/kg, iv; type: ADME, organism-based, Macaca fascicularis; conditions: in vivo; procedure, shortened: as §1
Cytochrome P450 3A4 = Cytochrome P450 3A4 (Homo sapiens, UniProt P08684); test: Inhibition of CYP3A4; type: ADME
Cytochrome P450 3A4, sequence (P08684 whole entry): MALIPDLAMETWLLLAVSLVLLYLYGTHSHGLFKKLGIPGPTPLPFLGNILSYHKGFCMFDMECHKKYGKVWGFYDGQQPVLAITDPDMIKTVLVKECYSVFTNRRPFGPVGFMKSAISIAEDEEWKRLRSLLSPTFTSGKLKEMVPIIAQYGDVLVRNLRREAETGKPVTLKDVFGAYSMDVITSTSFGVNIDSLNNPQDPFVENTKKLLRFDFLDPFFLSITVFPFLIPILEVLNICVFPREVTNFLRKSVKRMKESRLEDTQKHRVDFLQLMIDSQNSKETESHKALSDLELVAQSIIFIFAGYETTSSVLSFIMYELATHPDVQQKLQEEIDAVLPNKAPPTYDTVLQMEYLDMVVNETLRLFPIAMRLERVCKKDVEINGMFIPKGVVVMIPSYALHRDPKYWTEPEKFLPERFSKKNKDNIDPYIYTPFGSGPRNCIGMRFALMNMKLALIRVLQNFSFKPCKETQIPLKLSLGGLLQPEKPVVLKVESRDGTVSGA

Cytochrome P450 2D6 = Cytochrome P450 2D6 (Homo sapiens, UniProt P10635); test: Inhibition of CYP2D6; type: ADME
Cytochrome P450 2D6, sequence (P10635 whole entry): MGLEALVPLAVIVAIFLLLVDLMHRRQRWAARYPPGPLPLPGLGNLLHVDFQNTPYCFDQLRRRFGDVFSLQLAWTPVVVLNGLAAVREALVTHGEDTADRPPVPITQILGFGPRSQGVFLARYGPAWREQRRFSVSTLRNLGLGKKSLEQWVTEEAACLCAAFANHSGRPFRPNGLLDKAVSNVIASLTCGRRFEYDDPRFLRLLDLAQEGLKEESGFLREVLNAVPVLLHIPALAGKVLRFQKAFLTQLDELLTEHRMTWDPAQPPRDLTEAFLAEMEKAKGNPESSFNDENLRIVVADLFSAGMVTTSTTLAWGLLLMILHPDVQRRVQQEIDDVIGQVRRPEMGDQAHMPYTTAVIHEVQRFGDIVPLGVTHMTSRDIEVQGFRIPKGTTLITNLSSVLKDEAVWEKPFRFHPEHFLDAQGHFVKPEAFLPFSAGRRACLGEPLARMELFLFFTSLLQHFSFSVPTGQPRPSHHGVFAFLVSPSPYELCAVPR

T1 sequence (P28845 whole entry): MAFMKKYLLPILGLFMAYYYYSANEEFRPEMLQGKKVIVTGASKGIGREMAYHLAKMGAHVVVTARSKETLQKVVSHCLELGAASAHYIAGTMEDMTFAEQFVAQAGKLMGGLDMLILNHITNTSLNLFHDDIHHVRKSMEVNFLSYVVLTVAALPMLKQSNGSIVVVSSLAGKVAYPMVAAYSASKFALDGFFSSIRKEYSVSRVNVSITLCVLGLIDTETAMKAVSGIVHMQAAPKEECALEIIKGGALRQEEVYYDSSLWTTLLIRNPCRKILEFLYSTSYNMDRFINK

IC50 [1]	IC50 [2]	IC50 [3]	SMILES	other results
2.7 nM	0.8 nM		O=C(NC1C2CC3CC(C2)CC1C3)N1CCC2(CCc3ccccc32)CC1 (stereo not drawn)	
22.5 nM	8.9 nM	> 10000 nM	Cc1ccc2c(c1)C1(CCN(C(=O)NC3C4CC5CC(C4)CC3C5)CC1)CC2CC(=O)O (stereo not drawn)	
			O=C(O)CC1CC2(CCN(C(=O)NC3C4CC5CC(C4)CC3C5)CC2)c2ccccc21 (stereo not drawn)	half-life [4]: 2.87 h; clearance [5]: 47.1 mL/min/kg; AUC(0-inf) [6]: 3530 ng·h/mL; bioavailability [7]: 94%
> 200 nM	68.6 nM		O=C(O)C1CC2(CCN(C(=O)NC3C4CC5CC(C4)CC3C5)CC2)c2ccccc21 (stereo not drawn)	
22.3 nM	2 nM	> 10000 nM	CS(=O)(=O)NC(=O)CC1CC2(CCN(C(=O)NC3C4CC5CC(C4)CC3C5)CC2)c2c(Br)cccc21 (stereo not drawn)	
0.9 nM	0.5 nM		NC(=O)CC1CC2(CCN(C(=O)NC3C4CC5CC(C4)CC3C5)CC2)c2c(Br)cccc21 (stereo not drawn)	
2.5 nM	1.1 nM	> 10000 nM	O=C(O)C[C@H]1CC2(CCN(C(=O)NC3C4CC5CC(C4)CC3C5)CC2)c2c(Br)cccc21 (stereo partly drawn)	Activity (Cynomolgus monkey): 80%; concentration at 4 h [8]: 7070 ng/mL; concentration at 4 h [9]: 393 ng/mL; concentration at 4 h [10]: 127 ng/mL
30.2 nM	3.4 nM	> 10000 nM	O=C(O)CC1CC2(CCN(C(=O)NC3C4CC5CC(C4)CC3C5)CC2)c2cc(Cl)ccc21 (stereo not drawn)	
10.7 nM	2.2 nM	> 10000 nM	O=C(O)CC1CC2(CCN(C(=O)NC3C4CC5CC(C4)CC3C5)CC2)c2c(Cl)cccc21 (stereo not drawn)	
5.3 nM	1.6 nM	> 10000 nM	O=C(O)CC1CC2(CCN(C(=O)NC3C4CC5CC(C4)CC3C5)CC2)c2c(Br)cccc21 (stereo not drawn)	AUC(0-inf) [11]: 1720 ng·h/mL; clearance [12]: 28.1 mL/min/kg; concentration at 4 h [8]: 5130 ng/mL; half-life [4]: 3.46 h; clearance [13]: 13.8 mL/min/kg; clearance [5]: 26.6 mL/min/kg; half-life [14]: 6.17 h; bioavailability [15]: 29%; bioavailability [16]: 31%; concentration at 4 h [9]: 442 ng/mL; IC50 (Cytochrome P450 2C9): > 15000 nM; half-life [17]: > 1 h; AUC(0-inf) [18]: 743 ng·h/mL; half-life [19]: 6.03 h; IC50 (Cytochrome P450 3A4): > 15000 nM; IC50 (Cytochrome P450 2D6): > 15000 nM; AUC(0-inf) [6]: 5400 ng·h/mL; concentration at 4 h [10]: 77 ng/mL; bioavailability [7]: 90%
18.3 nM	7.6 nM	> 10000 nM	Cc1cccc2c1C1(CCN(C(=O)NC3C4CC5CC(C4)CC3C5)CC1)CC2CC(=O)O (stereo not drawn)	
23.2 nM	3.4 nM	> 10000 nM	O=C(O)CC1CC2(CCN(C(=O)NC3C4CC5CC(C4)CC3C5)CC2)c2ccc(Cl)cc21 (stereo not drawn)	
18 nM	1.7 nM	9000 nM	O=C(NC1C2CC3CC(C2)CC1C3)N1CCC2(CC1)CC(CCO)c1cccc(Br)c12 (stereo not drawn)	
7.5 nM	2 nM	> 10000 nM	O=C(O)C[C@@H]1CC2(CCN(C(=O)NC3C4CC5CC(C4)CC3C5)CC2)c2c(Br)cccc21 (single isomer, unassigned)	
